Measured values: ChEMBL document CHEMBL3797186, “Single Residue Substitutions That Confer Voltage-Gated Sodium Ion Channel Subtype Selectivity in the NaV1.7 Inhibitory Peptide GpTx-1” (J Med Chem, 2016)
Positions of bridges follow the written chain, without caps; N, C: chain ends. Residues, ends and D or L forms follow the SMILES beside them.

Tests used:
[1] = target: Sodium channel protein type 9 subunit alpha (Homo sapiens, UniProt Q15858); experiment: Inhibition of human Nav1.7 expressed in HEK293 cells assessed as inward peak current by ion-works quattro patch clamp electrophysiology method; format: cell-based
Chain of Sodium channel protein type 9 subunit alpha (Q15858 whole entry): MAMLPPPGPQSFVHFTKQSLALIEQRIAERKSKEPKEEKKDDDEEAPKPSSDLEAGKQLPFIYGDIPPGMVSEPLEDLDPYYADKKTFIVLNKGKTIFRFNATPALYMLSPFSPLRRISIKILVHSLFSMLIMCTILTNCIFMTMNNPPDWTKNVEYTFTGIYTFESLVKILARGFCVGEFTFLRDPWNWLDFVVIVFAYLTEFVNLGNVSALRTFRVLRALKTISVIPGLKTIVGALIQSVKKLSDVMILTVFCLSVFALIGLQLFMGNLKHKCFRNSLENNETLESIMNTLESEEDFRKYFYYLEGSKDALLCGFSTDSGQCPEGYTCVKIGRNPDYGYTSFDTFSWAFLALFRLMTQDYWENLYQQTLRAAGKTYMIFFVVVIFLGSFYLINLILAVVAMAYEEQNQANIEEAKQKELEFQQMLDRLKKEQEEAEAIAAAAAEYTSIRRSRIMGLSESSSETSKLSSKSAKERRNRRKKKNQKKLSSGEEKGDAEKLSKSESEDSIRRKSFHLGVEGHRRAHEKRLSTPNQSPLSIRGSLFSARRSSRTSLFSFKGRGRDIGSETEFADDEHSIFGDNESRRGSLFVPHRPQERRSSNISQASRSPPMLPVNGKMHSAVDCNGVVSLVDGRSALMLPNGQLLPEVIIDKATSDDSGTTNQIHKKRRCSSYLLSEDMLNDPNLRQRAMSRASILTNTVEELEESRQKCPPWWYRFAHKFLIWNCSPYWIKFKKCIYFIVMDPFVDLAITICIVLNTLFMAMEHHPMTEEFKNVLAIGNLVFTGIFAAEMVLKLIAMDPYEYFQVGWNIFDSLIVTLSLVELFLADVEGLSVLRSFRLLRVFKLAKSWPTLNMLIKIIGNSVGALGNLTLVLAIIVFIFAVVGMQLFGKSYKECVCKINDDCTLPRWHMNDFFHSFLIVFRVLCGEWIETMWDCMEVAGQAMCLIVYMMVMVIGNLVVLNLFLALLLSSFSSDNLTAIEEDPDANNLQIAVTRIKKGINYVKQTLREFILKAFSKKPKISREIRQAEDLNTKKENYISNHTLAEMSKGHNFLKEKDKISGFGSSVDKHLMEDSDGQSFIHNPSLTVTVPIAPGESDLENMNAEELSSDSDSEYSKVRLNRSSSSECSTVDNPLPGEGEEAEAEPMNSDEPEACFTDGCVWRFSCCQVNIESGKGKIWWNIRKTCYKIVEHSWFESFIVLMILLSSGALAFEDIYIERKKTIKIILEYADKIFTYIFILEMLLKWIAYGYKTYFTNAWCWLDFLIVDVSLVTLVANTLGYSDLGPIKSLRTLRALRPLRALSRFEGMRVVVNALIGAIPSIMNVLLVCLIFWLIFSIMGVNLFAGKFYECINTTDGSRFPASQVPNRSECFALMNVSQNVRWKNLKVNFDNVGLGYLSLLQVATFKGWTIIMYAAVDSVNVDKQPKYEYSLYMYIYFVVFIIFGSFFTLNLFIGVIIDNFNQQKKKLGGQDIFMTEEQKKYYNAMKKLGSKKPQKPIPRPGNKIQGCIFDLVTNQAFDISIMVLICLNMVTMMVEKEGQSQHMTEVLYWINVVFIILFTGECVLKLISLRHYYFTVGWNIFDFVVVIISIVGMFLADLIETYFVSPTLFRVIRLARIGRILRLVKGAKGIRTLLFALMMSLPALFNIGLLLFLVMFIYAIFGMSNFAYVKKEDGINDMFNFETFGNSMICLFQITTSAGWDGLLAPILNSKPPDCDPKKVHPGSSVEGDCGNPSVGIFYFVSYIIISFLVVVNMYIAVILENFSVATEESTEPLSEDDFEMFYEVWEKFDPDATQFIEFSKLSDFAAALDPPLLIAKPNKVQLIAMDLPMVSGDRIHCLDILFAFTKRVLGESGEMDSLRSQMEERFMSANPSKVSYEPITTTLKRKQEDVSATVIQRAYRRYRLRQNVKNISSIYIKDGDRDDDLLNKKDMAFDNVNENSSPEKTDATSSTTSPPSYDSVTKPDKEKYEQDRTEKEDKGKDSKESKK

[2] = target: Sodium channel protein type 5 subunit alpha (Homo sapiens, UniProt Q14524); experiment: Inhibition of human Nav1.5 expressed in HEK293 cells assessed as inward peak current by ion-works quattro patch clamp electrophysiology method; format: cell-based
Chain of Sodium channel protein type 5 subunit alpha (Q14524 whole entry): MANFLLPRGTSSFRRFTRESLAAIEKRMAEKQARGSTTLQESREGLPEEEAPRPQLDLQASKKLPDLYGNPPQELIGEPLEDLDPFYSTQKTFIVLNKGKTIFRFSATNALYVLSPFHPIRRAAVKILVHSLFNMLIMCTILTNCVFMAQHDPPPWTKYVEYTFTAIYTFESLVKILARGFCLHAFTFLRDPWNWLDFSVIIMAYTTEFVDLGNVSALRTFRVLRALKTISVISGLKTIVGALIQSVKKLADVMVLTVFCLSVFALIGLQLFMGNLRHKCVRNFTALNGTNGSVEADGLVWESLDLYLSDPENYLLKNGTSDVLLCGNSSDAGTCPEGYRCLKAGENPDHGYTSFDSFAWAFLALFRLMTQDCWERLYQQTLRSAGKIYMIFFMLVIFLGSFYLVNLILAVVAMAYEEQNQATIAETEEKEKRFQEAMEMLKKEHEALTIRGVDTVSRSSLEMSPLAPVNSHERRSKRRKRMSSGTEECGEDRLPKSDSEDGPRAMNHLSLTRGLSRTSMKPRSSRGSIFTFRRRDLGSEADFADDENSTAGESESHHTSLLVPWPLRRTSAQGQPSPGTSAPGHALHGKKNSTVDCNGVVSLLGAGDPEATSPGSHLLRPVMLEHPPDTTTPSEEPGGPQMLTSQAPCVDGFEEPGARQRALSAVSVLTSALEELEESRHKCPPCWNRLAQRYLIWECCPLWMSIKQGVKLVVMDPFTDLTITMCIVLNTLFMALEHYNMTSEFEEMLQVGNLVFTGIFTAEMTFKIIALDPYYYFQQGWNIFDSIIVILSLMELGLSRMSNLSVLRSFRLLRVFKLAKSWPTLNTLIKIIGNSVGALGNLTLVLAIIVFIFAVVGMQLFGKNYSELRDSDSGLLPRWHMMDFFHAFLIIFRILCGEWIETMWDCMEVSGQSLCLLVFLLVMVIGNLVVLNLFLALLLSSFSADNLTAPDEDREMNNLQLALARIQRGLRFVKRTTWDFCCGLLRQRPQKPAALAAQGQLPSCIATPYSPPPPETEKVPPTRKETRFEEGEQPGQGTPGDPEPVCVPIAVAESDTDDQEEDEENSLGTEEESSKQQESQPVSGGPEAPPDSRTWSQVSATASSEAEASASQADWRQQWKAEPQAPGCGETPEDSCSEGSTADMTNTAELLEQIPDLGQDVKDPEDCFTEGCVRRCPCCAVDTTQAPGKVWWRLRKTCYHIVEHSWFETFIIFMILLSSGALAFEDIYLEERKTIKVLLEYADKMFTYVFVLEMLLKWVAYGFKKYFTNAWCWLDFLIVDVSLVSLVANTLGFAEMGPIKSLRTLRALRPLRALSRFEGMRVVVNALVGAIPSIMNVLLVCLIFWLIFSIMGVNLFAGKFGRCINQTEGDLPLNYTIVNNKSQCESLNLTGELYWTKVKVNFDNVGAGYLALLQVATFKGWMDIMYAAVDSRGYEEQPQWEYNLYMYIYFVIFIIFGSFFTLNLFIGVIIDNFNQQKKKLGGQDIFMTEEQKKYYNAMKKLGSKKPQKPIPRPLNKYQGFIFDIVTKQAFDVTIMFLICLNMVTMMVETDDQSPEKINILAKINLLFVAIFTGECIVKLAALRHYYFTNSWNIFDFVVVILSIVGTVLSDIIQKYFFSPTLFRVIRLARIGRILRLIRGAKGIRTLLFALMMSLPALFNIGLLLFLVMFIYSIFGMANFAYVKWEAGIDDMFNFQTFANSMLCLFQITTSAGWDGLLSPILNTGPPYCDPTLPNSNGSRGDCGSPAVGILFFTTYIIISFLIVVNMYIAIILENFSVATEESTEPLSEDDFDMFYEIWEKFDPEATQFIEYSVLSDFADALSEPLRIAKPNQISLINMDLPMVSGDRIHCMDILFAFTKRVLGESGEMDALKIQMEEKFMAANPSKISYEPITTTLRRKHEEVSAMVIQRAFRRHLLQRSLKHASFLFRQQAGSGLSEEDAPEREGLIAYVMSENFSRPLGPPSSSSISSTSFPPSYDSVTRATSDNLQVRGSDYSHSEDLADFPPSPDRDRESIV
Outline: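 Stable HEK293 line expressing human NaV1.5, recorded by population patch clamp on the IonWorks Quattro.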

SMILES: CC[C@H](C)[C@@H]1NC(=O)[C@@H]2CSSC[C@@H]3NC(=O)[C@H](C(C)C)NC(=O)[C@H](CC(C)C)NC(=O)[C@H](CCCCN)NC(=O)[C@@H]4CCCN4C(=O)[C@H](CCCNC(=N)N)NC(=O)[C@H](CSSC[C@H](NC(=O)[C@@H](N)CC(=O)O)C(=O)N[C@@H](CC(C)C)C(=O)NCC(=O)N[C@@H](Cc4ccccc4)C(=O)N[C@@H](CCSC)C(=O)N[C@@H](CCCNC(=N)N)C(=O)N[C@@H](CCCCN)C(=O)N2)NC(=O)[C@H](CSSC[C@@H](C(=O)N[C@@H](CCCCN)C(=O)N[C@@H](Cc2ccc(O)cc2)C(=O)N[C@H](C(=O)N[C@@H](Cc2ccccc2)C(N)=O)C(C)C)NC(=O)[C@H](Cc2c[nH]c4ccccc24)NC(=O)[C@H](CCCCN)NC(=O)[C@H](Cc2cnc[nH]2)NC(=O)[C@H]([C@@H](C)O)NC(=O)[C@H](CCCNC(=N)N)NC(=O)[C@H](CO)NC3=O)NC(=O)[C@H](CCCCN)NC(=O)[C@H](CC(=O)O)NC(=O)[C@H](CC(N)=O)NC(=O)[C@H](CC(=O)O)NC(=O)[C@@H]2CCCN2C1=O (H-DCLGFMRKCIPDNDKCCRPKLVCSRTHKWCKYVF-NH2; disulfide 2-17, 9-23, 16-30)
- IC50 [1]: 630 nM
- IC50 [2]: > 5 µM

SMILES: CC[C@H](C)[C@@H]1NC(=O)[C@@H]2CSSC[C@@H]3NC(=O)[C@H](C(C)C)NC(=O)[C@H](CC(C)C)NC(=O)[C@H](CC(N)=O)NC(=O)[C@@H]4CCCN4C(=O)[C@H](CCCNC(=N)N)NC(=O)[C@H](CSSC[C@H](NC(=O)[C@@H](N)CC(=O)O)C(=O)N[C@@H](CC(C)C)C(=O)NCC(=O)N[C@@H](Cc4ccccc4)C(=O)N[C@@H](CCSC)C(=O)N[C@@H](CCCNC(=N)N)C(=O)N[C@@H](CCCCN)C(=O)N2)NC(=O)[C@H](CSSC[C@@H](C(=O)N[C@@H](CCCCN)C(=O)N[C@@H](Cc2ccc(O)cc2)C(=O)N[C@H](C(=O)N[C@@H](Cc2ccccc2)C(N)=O)C(C)C)NC(=O)[C@H](Cc2c[nH]c4ccccc24)NC(=O)[C@H](CCCCN)NC(=O)[C@H](Cc2cnc[nH]2)NC(=O)[C@H]([C@@H](C)O)NC(=O)[C@H](CCCNC(=N)N)NC(=O)[C@H](CO)NC3=O)NC(=O)[C@H](CCCNC(=N)N)NC(=O)[C@H](CC(=O)O)NC(=O)[C@H](CC(N)=O)NC(=O)[C@H](CC(=O)O)NC(=O)[C@@H]2CCCN2C1=O (H-DCLGFMRKCIPDNDRCCRPNLVCSRTHKWCKYVF-NH2; disulfide 2-17, 9-23, 16-30)
- IC50 [1]: 220 nM
- IC50 [2]: > 5 µM

SMILES: CC[C@H](C)[C@@H]1NC(=O)[C@@H]2CSSC[C@@H]3NC(=O)[C@H](C(C)C)NC(=O)[C@H](CC(C)C)NC(=O)[C@H](CC(N)=O)NC(=O)[C@@H]4CCCN4C(=O)[C@H](CCCNC(=N)N)NC(=O)[C@H](CSSC[C@H](NC(=O)[C@@H](N)Cc4c[nH]c5ccccc45)C(=O)N[C@@H](CC(C)C)C(=O)NCC(=O)N[C@@H](Cc4ccccc4)C(=O)N[C@@H](CCSC)C(=O)N[C@@H](CCCNC(=N)N)C(=O)N[C@@H](CCCCN)C(=O)N2)NC(=O)[C@H](CSSC[C@@H](C(=O)N[C@@H](CCCCN)C(=O)N[C@@H](Cc2ccc(O)cc2)C(=O)N[C@H](C(=O)N[C@@H](Cc2ccccc2)C(N)=O)C(C)C)NC(=O)[C@H](Cc2c[nH]c4ccccc24)NC(=O)[C@H](CCCCN)NC(=O)[C@H](Cc2cnc[nH]2)NC(=O)[C@H]([C@@H](C)O)NC(=O)[C@H](CCCNC(=N)N)NC(=O)[C@H](CO)NC3=O)NC(=O)[C@H](CCCCN)NC(=O)[C@H](CC(=O)O)NC(=O)[C@H](CC(N)=O)NC(=O)[C@H](CC(=O)O)NC(=O)[C@@H]2CCCN2C1=O (H-WCLGFMRKCIPDNDKCCRPNLVCSRTHKWCKYVF-NH2; disulfide 2-17, 9-23, 16-30)
- IC50 [1]: 70 nM
- IC50 [2]: > 5 µM

SMILES: CC[C@H](C)[C@@H]1NC(=O)[C@@H]2CSSC[C@@H]3NC(=O)[C@H](C(C)C)NC(=O)[C@H](CC(C)C)NC(=O)[C@H](CC(N)=O)NC(=O)[C@@H]4CCCN4C(=O)[C@H](CCCNC(=N)N)NC(=O)[C@H](CSSC[C@H](NC(=O)[C@H](CC(=O)O)NC(=O)[C@@H](N)CCCCN)C(=O)N[C@@H](CC(C)C)C(=O)NCC(=O)N[C@@H](Cc4ccccc4)C(=O)N[C@@H](CCSC)C(=O)N[C@@H](CCCNC(=N)N)C(=O)N[C@@H](CCCCN)C(=O)N2)NC(=O)[C@H](CSSC[C@@H](C(=O)N[C@@H](CCCCN)C(=O)N[C@@H](Cc2ccc(O)cc2)C(=O)N[C@H](C(=O)N[C@@H](Cc2ccccc2)C(N)=O)C(C)C)NC(=O)[C@H](Cc2c[nH]c4ccccc24)NC(=O)[C@H](CCCCN)NC(=O)[C@H](Cc2cnc[nH]2)NC(=O)[C@H]([C@@H](C)O)NC(=O)[C@H](CCCNC(=N)N)NC(=O)[C@H](CO)NC3=O)NC(=O)[C@H](CCCCN)NC(=O)[C@H](CC(=O)O)NC(=O)[C@H](CC(N)=O)NC(=O)[C@H](CC(=O)O)NC(=O)[C@@H]2CCCN2C1=O
- IC50 [1]: 120 nM
- IC50 [2]: > 5 µM

SMILES: CC[C@H](C)[C@@H]1NC(=O)[C@@H]2CSSC[C@@H]3NC(=O)[C@H](C(C)C)NC(=O)[C@H](CC(C)C)NC(=O)[C@H](CC(N)=O)NC(=O)[C@@H]4CCCN4C(=O)[C@H](CCCNC(=N)N)NC(=O)[C@H](CSSC[C@H](NC(=O)[C@@H](N)CC(=O)O)C(=O)N[C@@H](CC(C)C)C(=O)NCC(=O)N[C@@H](Cc4ccccc4)C(=O)N[C@@H](CCSC)C(=O)N[C@@H](CCC(=O)O)C(=O)N[C@@H](CCCCN)C(=O)N2)NC(=O)[C@H](CSSC[C@@H](C(=O)N[C@@H](CCCCN)C(=O)N[C@@H](Cc2ccc(O)cc2)C(=O)N[C@H](C(=O)N[C@@H](Cc2ccccc2)C(N)=O)C(C)C)NC(=O)[C@H](Cc2c[nH]c4ccccc24)NC(=O)[C@H](CCCCN)NC(=O)[C@H](Cc2cnc[nH]2)NC(=O)[C@H]([C@@H](C)O)NC(=O)[C@H](CCCNC(=N)N)NC(=O)[C@H](CO)NC3=O)NC(=O)[C@H](CCCCN)NC(=O)[C@H](CC(=O)O)NC(=O)[C@H](CC(N)=O)NC(=O)[C@H](CC(=O)O)NC(=O)[C@@H]2CCCN2C1=O (H-DCLGFMEKCIPDNDKCCRPNLVCSRTHKWCKYVF-NH2; disulfide 2-17, 9-23, 16-30)
- IC50 [1]: 860 nM
- IC50 [2]: > 5 µM

SMILES: CC[C@H](C)[C@@H]1NC(=O)[C@@H]2CSSC[C@@H]3NC(=O)[C@H](C(C)C)NC(=O)[C@H](CC(C)C)NC(=O)[C@H](CC(N)=O)NC(=O)[C@@H]4CCCN4C(=O)[C@H](CCCNC(=N)N)NC(=O)[C@H](CSSC[C@H](NC(=O)[C@@H](N)CC(=O)O)C(=O)N[C@@H](CC(C)C)C(=O)NCC(=O)N[C@@H](Cc4ccccc4)C(=O)N[C@@H](CCSC)C(=O)N[C@@H](CCCNC(=N)N)C(=O)N[C@@H](CCCCN)C(=O)N2)NC(=O)[C@H](CSSC[C@@H](C(=O)N[C@@H](CCCCN)C(=O)N[C@@H](Cc2ccc(O)cc2)C(=O)N[C@H](C(=O)N[C@@H](Cc2ccccc2)C(N)=O)C(C)C)NC(=O)[C@H](Cc2c[nH]c4ccccc24)NC(=O)[C@H](CCCCN)NC(=O)[C@H](Cc2cnc[nH]2)NC(=O)[C@H]([C@@H](C)O)NC(=O)[C@H](CCCNC(=N)N)NC(=O)[C@H](CO)NC3=O)NC(=O)[C@H](CCCCN)NC(=O)[C@H](CC(=O)O)NC(=O)[C@H](CCCNC(=N)N)NC(=O)[C@H](CC(=O)O)NC(=O)[C@@H]2CCCN2C1=O (H-DCLGFMRKCIPDRDKCCRPNLVCSRTHKWCKYVF-NH2; disulfide 2-17, 9-23, 16-30)
- IC50 [1]: 140 nM
- IC50 [2]: > 5 µM

SMILES: CC[C@H](C)[C@@H]1NC(=O)[C@H]2CSSC[C@H]3NC(=O)[C@H](C(C)C)NC(=O)[C@H](CC(C)C)NC(=O)[C@H](CC(N)=O)NC(=O)[C@@H]4CCCN4C(=O)[C@H](CCCNC(=N)N)NC(=O)[C@H](CSSC[C@H](NC(=O)[C@@H](N)CC(=O)O)C(=O)N[C@@H](CC(C)C)C(=O)NCC(=O)N[C@@H](Cc4ccccc4)C(=O)N[C@@H](CCSC)C(=O)N[C@@H](CCCNC(=N)N)C(=O)N[C@@H](CCCCN)C(=O)N2)NC(=O)[C@@H](CSSC[C@@H](C(=O)N[C@@H](CCCCN)C(=O)N[C@@H](Cc2ccc(O)cc2)C(=O)N[C@H](C(=O)N[C@@H](Cc2ccccc2)C(N)=O)C(C)C)NC(=O)[C@H](Cc2c[nH]c4ccccc24)NC(=O)[C@H](C)NC(=O)[C@H](Cc2cnc[nH]2)NC(=O)[C@H]([C@@H](C)O)NC(=O)[C@H](CCCNC(=N)N)NC(=O)[C@H](CO)NC3=O)NC(=O)[C@H](CCCCN)NC(=O)[C@H](CC(=O)O)NC(=O)[C@H](CC(N)=O)NC(=O)[C@H](CC(=O)O)NC(=O)[C@@H]2CCCN2C1=O
- IC50 [1]: 470 nM
- IC50 [2]: > 5 µM

SMILES: CC[C@H](C)[C@@H]1NC(=O)[C@@H]2CSSC[C@@H]3NC(=O)[C@H](C(C)C)NC(=O)[C@H](CC(C)C)NC(=O)[C@H](CC(N)=O)NC(=O)[C@@H]4CCCN4C(=O)[C@H](CCCNC(=N)N)NC(=O)[C@H](CSSC[C@H](NC(=O)[C@@H](N)CC(=O)O)C(=O)N[C@@H](CC(C)C)C(=O)NCC(=O)N[C@@H](Cc4ccccc4)C(=O)N[C@@H](CCSC)C(=O)N[C@@H](CCCNC(=N)N)C(=O)N[C@@H](CCCCN)C(=O)N2)NC(=O)[C@H](CSSC[C@@H](C(=O)N[C@@H](CCCCN)C(=O)N[C@@H](Cc2ccc(O)cc2)C(=O)N[C@H](C(=O)N[C@@H](Cc2ccccc2)C(N)=O)C(C)C)NC(=O)[C@H](Cc2c[nH]c4ccccc24)NC(=O)[C@H](CCCCN)NC(=O)[C@H](Cc2cnc[nH]2)NC(=O)[C@H](CCCCN)NC(=O)[C@H](CCCNC(=N)N)NC(=O)[C@H](CO)NC3=O)NC(=O)[C@H](CCCCN)NC(=O)[C@H](CC(=O)O)NC(=O)[C@H](CC(N)=O)NC(=O)[C@H](CC(=O)O)NC(=O)[C@@H]2CCCN2C1=O (H-DCLGFMRKCIPDNDKCCRPNLVCSRKHKWCKYVF-NH2; disulfide 2-17, 9-23, 16-30)
- IC50 [1]: 40 nM
- IC50 [2]: > 5 µM
